Measurements published in ChEMBL document CHEMBL4308891, “Small molecules inhibit ex vivo tumor growth in bone” (Bioorg Med Chem, 2018).
Activity calls are given as the source filed them. The calls are words filed in the database; no cut-off is given here.

What was measured:
MDA-MB-231 [1] = experiment: Down regulation of IL-8 expression in human MDA-MB-231 cells co-cultured with neonatal Swiss mouse calvariae bone measured on day 7 post treatment by SYBR green-dye based RT-qPCR analysis; assay type: functional, cell-based
How it was run: (§1)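 Calvarial disk cultures ([…] Swiss pups) in BGJb plus 10% fetal calf serum were PBS-washed at day 7 and bead-homogenized in Qiazol. Aqueous-phase RNA was isolated, reverse-transcribed and run in triplicate real-time PCR with species-specific primers. Expression was normalized to ribosomal protein L32 mRNA. n = 3 or 4 cultures, ANOVA.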

MDA-MB-231 [2] = experiment: Down regulation of FGF5 expression in human MDA-MB-231 cells co-cultured with neonatal Swiss mouse calvariae bone measured on day 7 post treatment by SYBR green-dye based RT-qPCR analysis; assay type: functional, cell-based; how it was run: as §1
Bone [3] = experiment: Effect on osteocalcin expression in neonatal Swiss mouse calvariae bone co-cultured with human MDA-MB-231 cells measured on day 7 post treatment by SYBR green-dye based RT-qPCR analysis; assay type: functional, tissue-based; conditions: Bone element; how it was run: as §1
MDA-MB-231 [4] = experiment: Upregulation of Fas expression in human MDA-MB-231 cells co-cultured with neonatal Swiss mouse calvariae bone measured on day 7 post treatment by SYBR green-dye based RT-qPCR analysis; assay type: functional, cell-based; how it was run: as §1
MDA-MB-231 [5] = experiment: Effect on ICAM expression in human MDA-MB-231 cells co-cultured with neonatal Swiss mouse calvariae bone measured on day 7 post treatment by SYBR green-dye based RT-qPCR analysis; assay type: functional, cell-based; how it was run: as §1
MDA-MB-231 [6] = experiment: Down regulation of ENPP1 expression in human MDA-MB-231 cells co-cultured with neonatal Swiss mouse calvariae bone measured on day 7 post treatment by SYBR green-dye based RT-qPCR analysis relative to control; assay type: functional; how it was run: as §1
MDA-MB-231 [7] = experiment: Cytotoxicity against human MDA-MB-231 cells at 0.625 to 5 uM after 24 hrs; assay type: cell-based; conditions: mda-mb-231, 24 h
MIA PaCa-2 [8] = experiment: Cytotoxicity against human MIAPaCa2 cells after 24 hrs; assay type: cell-based; conditions: mia paca-2, 24 h
MDA-MB-231 [9] = experiment: Cytotoxicity against human MDA-MB-231 cells at 12.5 uM after 3 days by MTS assay; assay type: cell-based; conditions: mda-mb-231, 72 h
MDA-MB-231 [10] = experiment: Antiinvasive activity in human MDA-MB-231 cells assessed as inhibition of cell invasion at 5 uM by boyden chamber method relative to control; assay type: functional
Bone [11] = experiment: Effect on Col1A1 expression in neonatal Swiss mouse calvariae bone co-cultured with human MDA-MB-231 cells measured on day 7 post treatment by SYBR green-dye based RT-qPCR analysis; assay type: functional, tissue-based; conditions: Bone element; how it was run: as §1
MDA-MB-231 [12] = experiment: (§2) Ex vivo antitumor activity against human MDA-MB-231 cells co-cultured with neonatal Swiss mouse bone in BGJb medium assessed as inhibition of tumor growth at 5 uM administered simultaneously with cancer cells measured on day 5 post treatment by Gaussia luciferase reporter gene assay relative to control; assay type: functional
How it was run: (§3)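 Calvariae from […] Swiss mouse pups were punched into 4 or 5 mm disks. Each was seeded with 1 x 10^4 tumor cells (lentiviral secreted Gaussia luciferase/GFP-blasticidin, FACS-sorted GFP+) in BGJb plus 10% fetal calf serum at 37°C, 5% CO2. After 24 h bones moved to fresh wells; medium changed every 2 days. Conditioned-medium luciferase read as RLU. Biological triplicate, mean ± SD, Welch's t-test.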

MDA-MB-231 [13] = experiment: Effect on CCL2 expression in human MDA-MB-231 cells co-cultured with neonatal Swiss mouse calvariae bone measured on day 7 post treatment by SYBR green-dye based RT-qPCR analysis; assay type: functional, cell-based; how it was run: as §1
Bone [14] = experiment: Down regulation of RANKL expression in neonatal Swiss mouse calvariae bone co-cultured with human MDA-MB-231 cells measured on day 7 post treatment by SYBR green-dye based RT-qPCR analysis; assay type: functional, tissue-based; conditions: Bone element; how it was run: as §1
NCI-H460 [15] = experiment: Antiinvasive activity in human NCI-H460 cells at 5 uM by boyden chamber method; assay type: functional, cell-based
MDA-MB-231 [16] = experiment: Antimigratory activity in human MDA-MB-231 cells at 10 uM after 9 hrs by wound healing assay; assay type: functional, cell-based
How it was run: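 Confluent monolayers in 12-well plates were scratched with a micropipette tip, washed, then cultured in complete medium with compound. Gap width between wound edges was measured by microscopy in three random regions right after wounding and at 6 and 9 h.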

[17] = Inhibition of angiogenesis in human HRMEC assessed as inhibition of endothelial cell tube formation up to 10 uM after 8 hrs by microscopic analysis
How it was run: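 Primary human retinal microvascular endothelial cells were grown on Matrigel in complete medium for 8 h, then tubule formation was measured. Significance was assessed by ANOVA.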

MDA-MB-231 [18] = experiment: (§4) Ex vivo antitumor activity against human MDA-MB-231 cells co-cultured with neonatal Swiss mouse bone in BGJb medium assessed as inhibition of tumor growth at 5 uM administered on day 2 post cancer cells addition measured on day 7 post treatment by Gaussia luciferase reporter gene assay relative to control; assay type: functional; how it was run: as §3
NCI-H460 [19] = experiment: Cytotoxicity against human NCI-H460 cells after 24 hrs; assay type: cell-based; conditions: nci-h460, 24 h
MIA PaCa-2 [20] = experiment: Antiinvasive activity in human MIAPaCa2 cells at 5 uM by boyden chamber method; assay type: functional, cell-based
MDA-MB-231 [21] = experiment: Effect on CTGF expression in human MDA-MB-231 cells co-cultured with neonatal Swiss mouse calvariae bone measured on day 7 post treatment by SYBR green-dye based RT-qPCR analysis; assay type: functional, cell-based; how it was run: as §1
MDA-MB-231 [22] = experiment: as §4, with “5” for “7”; assay type: functional; how it was run: as §3
MDA-MB-231 [23] = experiment: as §2, with “day 7” for “day 5”; assay type: functional; how it was run: as §3
MDA-MB-231 [24] = experiment: Upregulation of BCL2L1 expression in human MDA-MB-231 cells co-cultured with neonatal Swiss mouse calvariae bone measured on day 7 post treatment by SYBR green-dye based RT-qPCR analysis; assay type: functional, cell-based; how it was run: as §1
MDA-MB-231 [25] = experiment: Down regulation of IL11 expression in human MDA-MB-231 cells co-cultured with neonatal Swiss mouse calvariae bone measured on day 7 post treatment by SYBR green-dye based RT-qPCR analysis relative to control; assay type: functional; how it was run: as §1
Bone [26] = experiment: Down regulation of TRAP expression in neonatal Swiss mouse calvariae bone co-cultured with human MDA-MB-231 cells measured on day 7 post treatment by SYBR green-dye based RT-qPCR analysis; assay type: functional, tissue-based; conditions: Bone element; how it was run: as §1
U-87 MG [27] = experiment: Cytotoxicity against human U87 cells after 24 hrs; assay type: cell-based; conditions: u-87mg atcc
U-87 MG [28] = experiment: Antiinvasive activity in human U87 cells at 5 uM by boyden chamber method; assay type: functional, cell-based; conditions: U-87MG ATCC
MDA-MB-231 [29] = experiment: Antiinvasive activity in human MDA-MB-231 cells by boyden chamber method; assay type: functional, cell-based

Cc1ccc(N2C(=O)C3NN=C(c4ccc(Cl)cc4)C3C2c2cccc(F)c2)cc1Br (stereo not given)
Activity (MDA-MB-231 [1]): Active
Activity (MDA-MB-231 [2]): inactive
Activity (Bone [3]): inactive
Activity (MDA-MB-231 [4]): Active
Activity (MDA-MB-231 [5]): inactive
Activity (MDA-MB-231 [6]): 60%
Activity (MDA-MB-231 [7]): Non-Toxic
Activity (MIA PaCa-2 [8]): Non-Toxic
Activity (MDA-MB-231 [9]): Non-Toxic
inhibition at 5 µM (MDA-MB-231 [10]): > 70%
Activity (Bone [11]): inactive
TGI (MDA-MB-231 [12]): 70%
Activity (MDA-MB-231 [13]): inactive
Activity (Bone [14]): Active
Activity (NCI-H460 [15]): inactive
Activity (MDA-MB-231 [16]): inactive
Activity [17]: Not Active
TGI (MDA-MB-231 [18]): 47%
Activity (NCI-H460 [19]): Non-Toxic
Activity (MIA PaCa-2 [20]): Active
Activity (MDA-MB-231 [21]): inactive
TGI (MDA-MB-231 [22]): 66%
TGI (MDA-MB-231 [23]): 60%
Activity (MDA-MB-231 [24]): Active
Activity (MDA-MB-231 [25]): >80%
Activity (Bone [26]): Active
Activity (U-87 MG [27]): Non-Toxic
Activity (U-87 MG [28]): inactive
Activity (MDA-MB-231 [29]): Dose-dependent effect
IC50 (MDA-MB-231 [29]): 2900 nM

O=C1C2C(C(c3ccc(Cl)cc3)=NN2C2CCCCC2)C(c2cccc(F)c2)N1CCc1c[nH]c2ccccc12 (stereo not given)
inhibition (MDA-MB-231 [10]): inactive
TGI (MDA-MB-231 [12]): Active
TGI (MDA-MB-231 [18]): Active
TGI (MDA-MB-231 [22]): Active
TGI (MDA-MB-231 [23]): Active

O=C1C2NN=C(c3ccc(Cl)cc3)C2C(c2cccc(F)c2)N1Cc1c[nH]c2ccccc12 (stereo not given)
inhibition at 5 µM (MDA-MB-231 [10]): 20%
TGI (MDA-MB-231 [12]): Active
TGI (MDA-MB-231 [18]): Active
TGI (MDA-MB-231 [22]): Active
TGI (MDA-MB-231 [23]): Active

O=C1C2NN=C(c3ccc(Cl)cc3)C2C(c2cccc(F)c2)N1CCc1cccnc1 (stereo not given)
inhibition at 5 µM (MDA-MB-231 [10]): 40%
TGI (MDA-MB-231 [12]): Active
TGI (MDA-MB-231 [18]): Active
TGI (MDA-MB-231 [22]): Active
TGI (MDA-MB-231 [23]): Active

COc1cccc(C2=NNC3C(=O)N(CCc4c[nH]c5ccccc45)C(c4cccc(F)c4)C23)c1 (stereo not given)
inhibition at 5 µM (MDA-MB-231 [10]): 90%
TGI (MDA-MB-231 [12]): Active
TGI (MDA-MB-231 [18]): >50%
TGI (MDA-MB-231 [22]): Active
TGI (MDA-MB-231 [23]): >50%

Cc1ccc(N2C(=O)C3C(C(c4ccc(Cl)cc4)=NN3C)C2c2cccc(F)c2)cc1Br (stereo not given)
inhibition at 5 µM (MDA-MB-231 [10]): > 70%
TGI (MDA-MB-231 [12]): Active
TGI (MDA-MB-231 [18]): Active
TGI (MDA-MB-231 [22]): Active
TGI (MDA-MB-231 [23]): Active

CC(C)N1N=C(c2ccc(Cl)cc2)C2C(c3cccc(F)c3)N(CCc3c[nH]c4ccccc34)C(=O)C21 (stereo not given)
inhibition at 5 µM (MDA-MB-231 [10]): > 70%
TGI (MDA-MB-231 [12]): Active
TGI (MDA-MB-231 [18]): 40%
TGI (MDA-MB-231 [22]): Active
TGI (MDA-MB-231 [23]): 40%
